{
  "source": "paper PMC12393906",
  "about": "(Molecular Therapy, 2025)",
  "key": {"[1]": {"tested_on": "mouse platelets", "experiment": "Flow cytometry of P-selectin exposure and αIIbβ3 integrin activation", "assay_type": "cell-based", "in_short": "(§1)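 Washed mouse platelets (2 × 10^8/mL in HEPES-Tyrode; C57BL/6 or Ero1α/β-null) were pretreated 20 min at 37°C with 0.1% DMSO vehicle or test compound. Agonist was added for 5 min at 37°C. Cells were stained 15 min with labelled anti-P-selectin or JON/A (activated αIIbβ3) and read by flow cytometry as geometric mean fluorescence intensity.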"}, "[2]": {"tested_on": "mouse platelets", "experiment": "Serotonin secretion", "assay_type": "cell-based", "conditions": "2.5 or 5 μM"}, "[3]": {"tested_on": "mouse platelets", "experiment": "Detection of intracellular ROS", "assay_type": "cell-based", "conditions": "5 μM", "in_short": "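Platelets from C57BL/6, WT control or Ero1α/β CKO mice were pretreated 20 min at 37°C with or without 0.1% DMSO vehicle or test compound. They were loaded with 1 μM DCF for 10 min, then stimulated 5 min with thrombin or CRP, or left unstimulated. DCF fluorescence was read by flow cytometry.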"}, "[4]": {"tested_on": "mouse platelets", "experiment": "Analysis of cell viability", "assay_type": "cell-based", "conditions": "5 μM; incubation 20 minutes to 24 hours", "in_short": "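Platelets were isolated from ACD blood of C57BL/6, WT control or Ero1α/β CKO mice (8–12 weeks) and washed in HEPES-Tyrode buffer at 2 × 10^8 cells/mL. They were incubated at 37°C with vehicle (0.1% DMSO) or test compound for various times. Cells were then labelled with FITC-annexin V for 20 min and read by flow cytometry.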"}, "[5]": {"tested_on": "mouse blood", "experiment": "Flow chamber assay on collagen-coated surfaces under arterial shear", "assay_type": "cell-based", "conditions": "5 μM, 50 dyne/cm^2", "in_short": "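Plates were coated with fibrillar type 1 collagen (100 μg/mL, 1 h, 37°C) and washed with PBS/0.05% BSA. ACD-anticoagulated blood was treated 15 min at 37°C with 0.1% DMSO vehicle or 5 μM test compound, then labelled with 1 μM DiOC6 for 5 min. After adding 6 mM CaCl2 and 3 mM MgCl2, blood was perfused at 50 dyne/cm2 (mouse blood: 2 min). Surface coverage and thrombus volume were measured by epifluorescence.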"}, "[6]": {"tested_on": "mouse platelets", "experiment": "Ca2+ mobilization", "assay_type": "cell-based", "conditions": "thrombin, A23187 or thapsigargin", "in_short": "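Mouse platelets were preincubated 20 min with vehicle (0.1% DMSO) or test compound, then loaded with FLIPR Ca2+ 5 dye for 30 min at 37°C in the dark. Release was triggered by 0.02 U/mL thrombin, 0.5 μM A23187 or 5 μM thapsigargin, and influx by adding 2 mM CaCl2. Fluorescence was read at ex 485/em 525 nm and reported as area under the curve (RFU).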"}, "[7]": {"tested_on": "human platelets", "experiment": "Ca2+ mobilization", "assay_type": "cell-based"}, "[8]": {"tested_on": "Ero1α/β-null platelets", "assay_type": "cell-based, mouse", "in_short": "as §1"}, "[9]": {"tested_on": "Ero1α/β-null platelets", "experiment": "Platelet aggregation and ATP secretion in knockout platelets", "assay_type": "cell-based, mouse", "in_short": "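Washed mouse platelets (WT control, C57BL/6 or Ero1α/β-null) were pretreated 20 min at 37°C with 0.1% DMSO vehicle or test compound. After agonist addition, aggregation and ATP secretion were recorded together in a lumi-aggregometer at 37°C with stirring at 1,000 rpm.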"}, "[10]": {"tested_on": "pancreatic islet cells", "experiment": "Glucose-stimulated insulin secretion and insulin content", "assay_type": "cell-based, mouse", "conditions": "1 or 5 μM; high glucose (16.7 mM)", "in_short": "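Islets were isolated by bile-duct perfusion of type V collagenase (0.45 mg/mL), handpicked and cultured overnight in RPMI/10% FCS. They were exposed 3 h in KRBH (pH 7.4) to 2.8 mM or 16.7 mM glucose, ± vehicle (0.1% DMSO) or 1 or 5 μM test compound. Ten islets per group then had 1 h in low glucose, then 1 h at 37°C under the same conditions, in technical duplicates. Supernatant insulin and acid-ethanol-extracted content were measured by ELISA.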"}, "[11]": {"tested_on": "C57BL/6 mice", "experiment": "Intravital microscopy, laser-induced cremaster arteriolar injury", "assay_type": "in vivo, mouse", "conditions": "iv 0.3 μg/g BW 10 min before IVM", "in_short": "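Male mice (8–12 weeks) were anaesthetised with ketamine/xylazine ip. The cremaster was exteriorised and superfused with 37°C bicarbonate-buffered saline. Vehicle (1% DMSO) or test compound (0.3 μg/g BW) was given iv, and 10 min later DyLight 649 anti-CD42c (0.1 μg/g BW) was given. Laser ablation injured 3–4 arterioles per mouse. Median integrated platelet fluorescence was tracked over time, using […] per group.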"}, "[12]": {"tested_on": "C57BL/6 mice", "experiment": "FeCl3-induced carotid arterial thrombosis", "assay_type": "in vivo, mouse", "conditions": "for time to occlusion (TTO): iv 0.3 μg/g BW", "in_short": "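Male and female mice, 8–12 weeks, were anaesthetised with ip ketamine/xylazine. A 2 × 2 mm filter disc carrying 1.2 μL of 7 or 10% FeCl3 was placed on the carotid artery for 2 min. Flow was monitored by Doppler flow meter. TTO was the time from disc removal to stable occlusion (no flow for 5 min).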"}, "[13]": {"tested_on": "C57BL/6 mice", "experiment": "Tail bleeding time and hemoglobin content", "assay_type": "in vivo, mouse", "conditions": "iv 0.3 μg/g BW"}, "[14]": {"tested_on": "C57BL/6 mice", "experiment": "tMCAO-induced ischemic stroke", "assay_type": "in vivo, mouse", "conditions": "iv 0.3 μg/g BW after 1 h tMCAO; 23 h reperfusion", "in_short": "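Male mice, 10–12 weeks, were anaesthetised with 1.2%–1.5% isoflurane in oxygen and given buprenorphine-ER 0.1 μg/g ip. After 1 h MCA occlusion the filament was withdrawn to restore flow. Vehicle (1% DMSO) or test compound was then given iv. After 23 h reperfusion, Bederson score, grip strength and infarct volume were assessed.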"}, "[15]": {"conditions": "at concentrations required to reduce ERO1α activity; cited from earlier work"}},
  "data": [
    {"molecule": "O=C(O)c1cc(N2N=C(C(F)(F)F)/C(=C/c3ccc(-c4ccccc4)o3)C2=O)ccc1Cl", "note": "[EN460]", "values": [
      {"measurement": "P-selectin exposure and αIIbβ3 integrin activation", "setting": "[1]; 1-5 µM, low agonist: 0.01 U/mL thrombin, 0.025 μg/mL CRP, 0.5 μM U46619, 0.5 μM A23187, concentration-dependent", "result": "inhibited"},
      {"measurement": "P-selectin exposure and αIIbβ3 integrin activation", "setting": "[1]; 2.5 or 5 μM, high agonist: thrombin 0.1 U/mL or CRP 0.2 μg/mL, weaker effect", "result": "still observed"},
      {"measurement": "P-selectin exposure and αIIbβ3 integrin activation in resting platelets", "setting": "[1]; M6766 5 μM, EN460 2.5 or 5 μM, no agonist", "result": "appeared to enhance both events"},
      {"measurement": "serotonin secretion from resting platelets", "setting": "[2]; no agonist", "result": "enhanced serotonin secretion from resting platelets"},
      {"measurement": "serotonin secretion from activated platelets", "setting": "[2]; thrombin or CRP", "result": "either enhancing or inhibiting secretion"},
      {"measurement": "agonist-induced DCF signal (ROS)", "setting": "[3]; after thrombin", "result": "reduced the signal"},
      {"measurement": "ROS production in resting platelets", "setting": "[3]; no agonist", "result": "moderately increased ROS production"},
      {"measurement": "annexin V binding (platelet viability)", "setting": "[4]", "result": "markedly increased annexin V binding within 20 min"},
      {"measurement": "surface coverage and volume of platelet thrombi", "setting": "[5]", "result": "significantly reduced"},
      {"measurement": "Ca2+ release and influx", "setting": "[6]; 0.25 or 0.5 μM", "result": "no or minimal inhibition"},
      {"measurement": "Ca2+ release and influx", "setting": "[6]; 1 or 2.5 μM", "result": "significantly reduced both Ca^2+ release and influx"},
      {"measurement": "thrombin-induced Ca2+ influx", "setting": "[7]; 0.5 μM", "result": "reduced thrombin-induced Ca^2+ influx"},
      {"measurement": "Ca2+ release and influx", "setting": "[7]; 2 or 5 μM, activated human platelets", "result": "significantly inhibited both Ca^2+ release and influx"},
      {"measurement": "P-selectin exposure and αIIbβ3 integrin activation in resting platelets", "setting": "[8]; M6766 5 μM, EN460 2.5 μM, no agonist", "result": "appeared to increase the levels of these surface markers"},
      {"measurement": "agonist-induced P-selectin exposure and αIIbβ3 integrin activation", "setting": "[8]; various concentrations, 0.01 U/mL thrombin, 0.025 μg/mL CRP", "result": "significantly reduced"},
      {"measurement": "ATP secretion", "setting": "[9]; 2.5 μM, 0.015 U/mL thrombin", "result": "not ATP secretion"},
      {"measurement": "thrombin-induced aggregation", "setting": "[9]; 2.5 μM, 0.015 U/mL thrombin", "result": "markedly inhibited thrombin-induced aggregation"},
      {"measurement": "thrombin-stimulated aggregation and ATP secretion", "setting": "[9]; 5 μM, 0.015 U/ml thrombin", "result": "significantly inhibited both responses"},
      {"measurement": "insulin secretion or content", "setting": "[10]", "result": "did not reduce insulin secretion or content"},
      {"measurement": "initial platelet adhesion at sites of laser injury", "setting": "[11]", "result": "without affecting initial platelet adhesion"},
      {"measurement": "platelet accumulation at sites of laser injury", "setting": "[11]", "result": "significantly inhibited platelet accumulation"},
      {"measurement": "carotid arterial thrombosis (time to occlusion)", "setting": "[12]; 0.1 μg/g BW, 7% FeCl3", "result": "did not inhibit carotid arterial thrombosis"},
      {"measurement": "time to occlusion (TTO)", "setting": "[12]; 7% FeCl3", "result": "significantly prolonged the time to occlusion"},
      {"measurement": "time to occlusion (TTO)", "setting": "[12]; 10% FeCl3", "result": "did not affect TTO"},
      {"measurement": "tail bleeding times and blood loss", "setting": "[13]", "result": "did not prolong tail bleeding times or increase blood loss"},
      {"measurement": "Bederson score", "setting": "[14]", "result": "decreased the Bederson score"},
      {"measurement": "grip strength", "setting": "[14]", "result": "increased grip strength"},
      {"measurement": "infarct volume", "setting": "[14]", "result": "significantly reduced infarct volume"},
      {"measurement": "thiol reactivity", "setting": "[15]", "result": "exhibits thiol reactivity"}
    ]}
  ]
}
